The record followed here is ChEMBL document CHEMBL1123857, “Pyridonecarboxylic acids as antibacterial agents. 9. Synthesis and antibacterial activity of 1-substituted 6-fluoro-1,4-dihydro-4-oxo-7-(4-pyridyl)-1,8-naphthyridine-3-carboxylic acids” (1987).

In assay [1] the test system is Pseudomonas aeruginosa. Description: Compound was tested in vitro for antibacterial activity against the microbial strain Pseudomonas aeruginosa 12. It is filed as functional.
Assay [2] has as its system Staphylococcus aureus. Description: Compound was tested in vitro for antibacterial activity against the microbial strain Staphylococcus aureus 209P JC-1. Format: functional.
The test system of assay [3] is Escherichia coli. The assay can be described thus: Compound was tested in vitro for antibacterial activity against the microbial strain Escherichia coli NIHJ JC-2. It is filed as functional.
Assay [4] deals with Mus musculus. The assay can be described thus: Antibacterial activity against Escherichia coli P-5101 microbial strains in mice was determined expressed as ED50 (mg/kg). It is filed as functional. Put shortly: (§1)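 Male Std-ddY mice (20 ± 2 g), in groups of 10 or more, were infected with S. aureus 50774 (iv, 5×10^8 cells), E. coli P-5101 (ip, 9×10^6 cells) or P. aeruginosa 12 (ip, 4×10^3 cells). Compounds were suspended in 0.2% sodium (carboxymethyl)cellulose and dosed orally at 0 and 6 h postinfection. Survival was scored at 2 weeks for S. aureus and at 1 week for the others.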

Assay [5] deals with Staphylococcus aureus. Description: Antibacterial activity against Staphylococcus aureus 50774 microbial strains; was determined expressed as MIC.
The subject of assay [6] is Escherichia coli. Description: Antibacterial activity against Escherichia coli P-5101 microbial strains was determined expressed as MIC.
Assay [7] has as its system Mus musculus. The assay can be described thus: Antibacterial activity against Pseudomonas aeruginosa 12 microbial strains in mice was determined expressed as ED50 (mg/kg). Format: functional. The method, boiled down:
as §1

The species entered for assay [8] is Mus musculus. Description: Antibacterial activity (oral efficacy) against systemic infections due to Staphylococcus aureus 50774 microbial strains in mice was determined. Format: functional. Put shortly:
as §1

For assay [9], the system named is Pseudomonas aeruginosa. The assay can be described thus: Antibacterial activity against Pseudomonas aeruginosa 12 microbial strains; was determined expressed as MIC.
Assay [10] concerns Pseudomonas aeruginosa. Description: Compound was tested in vitro for antibacterial activity against the microbial strainP. aeruginosa 12. It is filed as functional. The method, boiled down: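 MIC (µg/mL) was determined by twofold agar dilution on Mueller-Hinton agar at pH 7.4. Inocula were about 10⁶ CFU. Growth was read after 20 h incubation at 37 °C.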
Assay [11] relates to Staphylococcus aureus. Description: Antibacterial activity against Staphylococcus aureus 50774 microbial strains; was determined expressed as MIC. This is another data set of the same source.
Assay [12] concerns Escherichia coli. The assay can be described thus: Antibacterial activity against Escherichia coli P-5101 microbial strains; was determined expressed as MIC.

Values after ≈ are worked out from the molar mass of the structure shown.

With `C=Cn1cc(C(=O)O)c(=O)c2cc(F)c(-c3ccncc3)nc21`, the MIC (usually the lowest concentration that inhibits growth of the organism) stood at 6.25 µg/mL (≈ 20.1 µM) in assay [1], 1.56 µg/mL (≈ 5.01 µM) in [2] and 0.78 µg/mL (≈ 2.51 µM) in assay [3].
Take `O=C(O)c1cn(CCF)c2nc(N3CCNCC3)c(F)cc2c1=O`: the values for the MIC in [1], in assay [2] and in assay [3] were 0.78 µg/mL (≈ 2.31 µM), 0.39 µg/mL (≈ 1.15 µM) and 0.2 µg/mL (≈ 0.591 µM), respectively.
As for `O=C(O)c1cn(C2CC2)c2nc(-c3ccncc3)c(F)cc2c1=O`, the MIC in assay [1] was found to be 0.78 µg/mL (≈ 2.4 µM); in [2] it was 0.2 µg/mL (≈ 0.615 µM); in assay [5], 0.1 µg/mL (≈ 0.307 µM); in assay [6], 0.05 µg/mL (≈ 0.154 µM); in assay [3] it was 0.1 µg/mL (≈ 0.307 µM); in assay [9], 0.78 µg/mL (≈ 2.4 µM). The values for the ED50 in [4], in assay [7] and in assay [8] were 4.48 mg/kg, 15 mg/kg and 5.43 mg/kg, respectively.
For the compound `CCn1cc(C(=O)O)c(=O)c2ccc(N3CCNCC3)nc21`, the MIC was 12.5 µg/mL (≈ 41.3 µM) in assay [2], 12.5 µg/mL (≈ 41.3 µM) in [10] and 6.25 µg/mL (≈ 20.7 µM) in assay [3].
In the case of `O=C(O)c1cn(CCF)c2nc(-c3ccncc3)c(F)cc2c1=O`, the MIC in [1] amounted to 1.56 µg/mL (≈ 4.71 µM); in assay [2] it was 0.39 µg/mL (≈ 1.18 µM); in assay [5], 0.39 µg/mL (≈ 1.18 µM); in [6], 0.1 µg/mL (≈ 0.302 µM); in assay [3], 0.2 µg/mL (≈ 0.604 µM); in assay [9], 1.56 µg/mL (≈ 4.71 µM). In addition, the ED50 (as a rule, the dose that gives a 50% effect, or the effect in half of the subjects) turned out to be 4.91 mg/kg in assay [4], 14.9 mg/kg in assay [7] and 3.37 mg/kg in assay [8].
Regarding `C=Cn1cc(C(=O)O)c(=O)c2cc(F)c(N3CCNCC3)nc21`, the MIC amounted to 0.39 µg/mL (≈ 1.23 µM) in assay [1], 1.56 µg/mL (≈ 4.9 µM) in assay [2] and 0.1 µg/mL (≈ 0.314 µM) in assay [3].
Take `O=C(O)c1cn(CCO)c2nc(-c3ccncc3)c(F)cc2c1=O`: the values for the MIC in [1], in assay [2] and in [3] were 50 µg/mL (≈ 152 µM), 50 µg/mL (≈ 152 µM) and 1.56 µg/mL (≈ 4.74 µM), respectively.
Consider `CCn1cc(C(=O)O)c(=O)c2ccc(-c3ccncc3)nc21`, for which the MIC in assay [1] was determined as 12.5 µg/mL (≈ 42.3 µM); in [2], 1.56 µg/mL (≈ 5.28 µM); in assay [3], 0.78 µg/mL (≈ 2.64 µM).
The matching figures for `CCn1cc(C(=O)O)c(=O)c2cc(F)c(-c3ccncc3)nc21`: 3.13 µg/mL (≈ 9.99 µM), 0.39 µg/mL (≈ 1.24 µM) and 0.2 µg/mL (≈ 0.638 µM).
As for `CCn1cc(C(=O)O)c(=O)c2cc(F)c(N3CCNCC3)nc21` [ENOXACIN], the MIC amounted to 0.78 µg/mL (≈ 2.44 µM) in [1]; 0.78 µg/mL (≈ 2.44 µM) in [2]; 0.78 µg/mL (≈ 2.44 µM) in assay [11]; 0.2 µg/mL (≈ 0.624 µM) in assay [3]; 0.1 µg/mL (≈ 0.312 µM) in assay [12]; 0.78 µg/mL (≈ 2.44 µM) in assay [9]. For the same compound, the ED50 turned out to be 1.9 mg/kg in assay [4], 9 mg/kg in assay [7] and 10 mg/kg in assay [8].
On to `CCn1cc(C(=O)O)c(=O)c2ccc(-c3ccncc3)cc21` [ROSOXACIN], for which the MIC in [1] is 3.13 µg/mL (≈ 10.6 µM); in assay [2], 0.78 µg/mL (≈ 2.65 µM); in assay [5], 0.39 µg/mL (≈ 1.33 µM); in assay [6], 0.2 µg/mL (≈ 0.68 µM); in [3] it was 0.39 µg/mL (≈ 1.33 µM); in assay [9], 3.13 µg/mL (≈ 10.6 µM). Also, the ED50 in assay [4] amounted to 7.3 mg/kg; in [7], 29.2 mg/kg; in assay [8], 6.8 mg/kg.
